Experimental data taken from ChEMBL document CHEMBL1124106, “Synthesis of diethylenetriaminepentaacetic acid conjugated inulin and utility for cellular uptake of liposomes” (J Med Chem, 1988).
Where “and” joins values, the source holds several entries; their conditions need not be identical. Equal values may be shown once.

Columns and labels:
Conditions in all cases: in vivo
Mus musculus [1] = experiment: Biodistribution in mice leg muscle, after 12 hr of intravenous administration of 1-2 ug of compound (entrapped in bovine brain sphingomyelin/ cholesterol multilamellar vehicles); assay type: ADME, organism-based, Muscle tissue
Method in brief: (§1)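 BALB/c mice (about 25 g), 3–5 per group, given 50–100 μL tail-vein injection of 111In-labeled conjugate entrapped in SM/CH (2:1 mol/mol) multilamellar vesicles, approx. 100 000 cpm; dose 1–2 μg phospholipid/g body weight. Killed by cervical dislocation at set times; blood, cumulative excretion and rinsed, blotted, weighed tissues γ-counted, blood background subtracted. Result is % injected dose ± SD.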

Mus musculus [2] = experiment: Biodistribution in mice lung, after 24 hr of intravenous administration of 1-2 ug of compound (entrapped in bovine brain sphingomyelin/ cholesterol multilamellar vehicles); assay type: ADME, organism-based; method in brief: as §1
Mus musculus [3] = experiment: Biodistribution in mice fat, after 48 hr of intravenous administration of 1-2 ug of compound (entrapped in bovine brain sphingomyelin/ cholesterol multilamellar vehicles); assay type: ADME, organism-based; method in brief: as §1
Mus musculus [4] = experiment: Biodistribution of compound in mice intestine after 0.17 hr of intravenous injection; assay type: ADME, organism-based
Method in brief: (§2)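 BALB/c mice (about 25 g), n = 4. Free ¹¹¹In- or ⁶⁷Ga-labeled compound (50–100 μL, about 100 000 cpm) was injected into a tail vein. Mice were held in separate cages and killed by cervical dislocation, with blood and cumulative excreta collected. Tissues were rinsed, blotted, weighed and γ-counted, with blood background subtracted (blood volume 8.0%). Values are % injected dose ± SD.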

Mus musculus [5] = experiment: Biodistribution of compound in mice intestine after 1 hr of intravenous injection; assay type: ADME, organism-based; method in brief: as §2
Mus musculus [6] = experiment: Biodistribution in mice spleen, after 24 hr of intravenous administration of 1-2 ug of compound (entrapped in bovine brain sphingomyelin/ cholesterol multilamellar vehicles); assay type: ADME, organism-based; method in brief: as §1
Mus musculus [7] = experiment: Biodistribution in mice carcass, after 24 hr of intravenous administration of 1-2 ug ofcompound (entrapped in bovine brain sphingomyelin/ cholesterol multilamellar vehicles); assay type: ADME, organism-based; method in brief: as §1
Mus musculus [8] = experiment: Biodistribution in mice stomach, after 48 hr of intravenous administration of 1-2 ug of compound (entrapped in bovine brain sphingomyelin/ cholesterol multilamellar vehicles); assay type: ADME, organism-based
Method in brief: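 BALB/c mice (about 25 g), groups of 2–5. Compound ¹¹¹In-loaded into SM/CH (2:1, mol/mol) multilamellar vesicles, given as a single tail-vein injection. Lipid dose was 1–2 μg phospholipid/g body weight, in 50–100 μL carrying about 100 000 cpm. Mice were killed by cervical dislocation. Organs were rinsed, blotted, weighed and γ-counted, with blood background subtracted. Values are % injected dose ± SD.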

ID (Mus musculus [1]): 0.4% | ID (Mus musculus [2]): 0.4% | ID (Mus musculus [3]): 0.1% | ID (Mus musculus [4]): 2.2% and 2.4% | ID (Mus musculus [5]): 0.8% and 1.4% | ID (Mus musculus [6]): 1.9% | ID (Mus musculus [7]): 2.1% | ID (Mus musculus [8]): 0%
SMILES: NCCNC(=O)CN(CCN(CCN(CC(=O)O)CC(=O)O)CC(=O)O)CC(=O)O
